Results published in PubChem BioAssay AID743257 (The Scripps Research Institute Molecular Screening Center, 2014).
In all, about 2,900 compounds went through this assay and about 1,900 (66%) were called active.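 Rule for the calls: active = mean inhibition across replicates above the hit cutoff set in the primary screen (cut at about 8.5% in these data); inactive = the rest.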 The set was probably picked from earlier hits. A selection follows.

These compounds were tested against Disintegrin and metalloproteinase domain-containing protein 17 (Homo sapiens) (UniProt P78536) (assay: inhibition of human ADAM17 protease activity – biochemical, QFRET peptide cleavage, confirmation (AID 743257;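 note: 0% = DMSO wells and 100% = marimastat wells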)). Conditions: recombinant ADAM17, EDANS/DABCYL QFRET peptide cleavage; at 6.95 µM; stronger effect = higher value.
How it was run: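 Assay system: ADAM17 protease; Medium: 50 mM HEPES pH 7.5, 0.01% Brij; Reagent: EDANS/DABCYL DM2 peptide substrate; Doses: 6.95 µM compound, single dose; Schedule: 30 min preincubation, 3 h reaction; Technique: FRET fluorescence, excitation 359 nm, emission 460 nm; Read-out: percent inhibition; Controls: DMSO wells and 1 µM marimastat wells as references.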

Disintegrin and metalloproteinase domain-containing protein 17 (Homo sapiens), sequence (P78536 215-824 limits assumed): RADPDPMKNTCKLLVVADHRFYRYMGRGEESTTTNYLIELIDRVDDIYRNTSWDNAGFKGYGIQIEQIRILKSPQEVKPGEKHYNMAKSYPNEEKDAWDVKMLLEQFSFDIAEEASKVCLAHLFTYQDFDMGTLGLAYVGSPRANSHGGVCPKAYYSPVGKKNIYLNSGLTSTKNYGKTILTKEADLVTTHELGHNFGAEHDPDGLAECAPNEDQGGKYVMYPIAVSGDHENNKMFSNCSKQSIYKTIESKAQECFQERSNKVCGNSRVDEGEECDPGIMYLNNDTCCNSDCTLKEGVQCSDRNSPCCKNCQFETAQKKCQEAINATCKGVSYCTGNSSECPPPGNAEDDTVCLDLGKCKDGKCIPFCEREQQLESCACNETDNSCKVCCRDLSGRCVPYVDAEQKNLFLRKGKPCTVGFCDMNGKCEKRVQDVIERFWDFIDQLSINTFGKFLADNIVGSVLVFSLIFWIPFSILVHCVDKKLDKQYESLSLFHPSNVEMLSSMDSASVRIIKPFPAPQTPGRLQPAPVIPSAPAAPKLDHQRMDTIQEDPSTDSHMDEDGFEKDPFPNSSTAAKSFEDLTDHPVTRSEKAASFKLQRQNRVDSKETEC

Row | Compound | inhibition
1 | COc1ccc(S(=O)(=O)N2CCN(C(C)C(=O)Nc3ccc(C(C)C)cc3)CC2)cc1 (stereo not given) | 10.8% (active)
2 | Cc1nnc(SCC(=O)Nn2cnnc2)s1 | 1% (inactive)
3 | O=C(CSc1nc(-c2ccccc2)cs1)Nc1cccc([N+](=O)[O-])c1 | 14.6% (active)
4 | CCCn1nc(C(=O)NNC(=O)CSCC(=O)Nc2cc(C)on2)c2ccccc2c1=O | 0.67% (inactive)
5 | CC(C)C(=O)Nc1cccc(NC(=S)NC(=O)C(c2ccccc2)c2ccccc2)c1 | 17.6% (active)
6 | CC(C)(C)OC(=O)N1CCC(NC(=O)c2[nH]cnc2C(=O)N[C@@H](Cc2ccccc2)C(=O)OCc2ccccc2)CC1 | 22.4% (active)
7 | C=CCOc1ccccc1/C=N/NC(=O)Cc1ccccc1 | 2.48% (inactive)
8 | COc1ccc(CC(=O)c2ccc(O)cc2O)cc1OC | 1.45% (inactive)
9 | Cc1ccc(NC(=S)NNC(=O)CSc2nnc(SCc3ccccc3Cl)s2)cc1 | 13.7% (active)
10 | COc1ccc([C@@H]2[C@@H]3C(=O)N(C(C)(C)C)C(=O)[C@@H]3[C@]3(Cc4ccccc4)C(=O)N(c4cccc(Br)c4)C(=O)N23)cc1 | 14.3% (active)
11 | O=C(c1ccccc1)N1CCN(c2ccc([N+](=O)[O-])c(NCc3ccco3)c2)CC1 | 9.37% (active)
12 | N#C/C(=C/c1ccc(N2CCCCC2)o1)C(=O)NCCc1c[nH]c2ccccc12 | 10.2% (active)
13 | COc1ccc(C(N)c2csc(NC(=O)Nc3cccc(C(F)(F)F)c3)n2)cc1 (stereo not given) | 6.58% (inactive)
14 | Cc1cc(NC(=O)CN2C(=O)NC(CC(C)C)C2=O)no1 (stereo not given) | 15.1% (active)
15 | O=C(CN1CCN(c2nc(-c3ccccc3)cs2)CC1)NCc1ccc2c(c1)OCO2 | 12.5% (active)
16 | CCOc1ccc(-n2c(SCC(=O)Nc3cc(C)c(NC(=O)c4ccccc4)cc3OC)nnc2-c2cccs2)cc1 | 14.6% (active)
17 | C=CCC[C@@H](Cc1ccc(F)cc1)C(=O)O[C@H](CNC(=O)[C@H](CC=C)CC(=O)N(CCO)Cc1ccccc1)c1ccccc1 | 21.7% (active)
18 | COC(=O)N(C)C[C@@H]1OCc2cnnn2CCCC(=O)N([C@@H](C)CO)C[C@@H]1C | 0.27% (inactive)
19 | COC(C(=O)Nc1ccc(S(=O)(=O)Nc2ccc(C)c(C)c2)cc1)c1ccccc1 (stereo not given) | 13.7% (active)
20 | O=C(COc1ccc(Cl)cc1)N1CCN(c2cccc(C(F)(F)F)c2)CC1 | 9.24% (active)
21 | S=C(NCc1ccc(Cl)cc1)NC12CC3CC(CC(C3)C1)C2 | 11.1% (active)
22 | CCOc1ccccc1C1CC(c2cccc(NS(C)(=O)=O)c2)=NN1C(=O)c1ccccc1 (stereo not given) | 3.69% (inactive)
23 | O=C(NCc1ccccc1)C1=C[C@@H](c2ccc(C(F)(F)F)cc2)C[C@@H](OCc2ccc(CO)cc2)O1 | 21.4% (active)
24 | Cn1nc(C(F)(F)F)c(C(=O)Nc2cccc(C(F)(F)F)c2)c1SCc1ccc(Cl)cc1 | 19.4% (active)
25 | CC(C)(C)c1ccc(S(=O)(=O)NCC2CCN(C(=O)C(=O)c3cc4ccccc4o3)CC2)cc1 | 15.1% (active)
26 | COc1ccc(Cl)cc1NC(=O)COC(=O)C(CC(C)C)N1C(=O)C2CC=CCC2C1=O (stereo not given) | 9.46% (active)
27 | COc1cccc(CNc2nc(C(F)(F)F)nc3ccccc23)c1 | 7.14% (inactive)
28 | CCn1c(Cc2cccs2)nnc1SCC(=O)c1ccc(C)cc1 | 2.25% (inactive)
29 | Cc1ccc(-c2nnc(SCC(=O)Nc3ccc(Oc4ccccc4)cc3)n2Cc2ccco2)cc1 | 18.5% (active)
30 | Cc1cc(C)cc(NC(=S)NCCc2c[nH]c3ccccc23)c1 | 8.25% (inactive)
